# NR2E3 ag-1 = activates human NR2E3 receptor; actives 0.35% (n = 360,000); AID 602229; Q9Y5X4; inhibition of corepressor binding, % at 3.98 µM; CHO-S Gal4-NCOR/VP16-NR2E3 two-hybrid, luciferase;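 active = inhibition above the mean of all tested compounds plus 3 SD, cut at about 70% in these data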;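 note: higher means lower luciferase signal from less NR2E3 corepressor binding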
# GalR3 antagonist = antagonists of human GalR3; HEK293 GalR3-CNG cAMP membrane potential fluorescence; galR3 body fused to GalR1 C-terminus; O60755; inhibition, % at 3 µM; actives 0.44% (n = 360,000); AID 651719;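 active = inhibition above the screen-wide average plus 3 SD, cut at about 13% in these data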;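 note: forskolin and galanin both at EC90 stimulate the cells; cAMP rise reported by CNG channel membrane potential dye signal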
# PG9 Ab binder = PG9 antibody binding by small molecule. actives 0.43% (n = 360,000). TR-FRET gp120-PG9 antibody binding. inhibition, % at 6.7 µM; in the data active = inhibition above about 8.5%
# Rev-erbA mod = modulates human Rev-erb alpha binding to DNA; P20393; Rev-erbα–FITC-DNA binding, fluorescence polarization, 90 min; activity, % at 10 µM; actives 0.79% (n = 370,000);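 active = activity above about 14%, limit read from the data; passing the limit was not always enough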
# Target sequence (P20393 whole entry, looked up): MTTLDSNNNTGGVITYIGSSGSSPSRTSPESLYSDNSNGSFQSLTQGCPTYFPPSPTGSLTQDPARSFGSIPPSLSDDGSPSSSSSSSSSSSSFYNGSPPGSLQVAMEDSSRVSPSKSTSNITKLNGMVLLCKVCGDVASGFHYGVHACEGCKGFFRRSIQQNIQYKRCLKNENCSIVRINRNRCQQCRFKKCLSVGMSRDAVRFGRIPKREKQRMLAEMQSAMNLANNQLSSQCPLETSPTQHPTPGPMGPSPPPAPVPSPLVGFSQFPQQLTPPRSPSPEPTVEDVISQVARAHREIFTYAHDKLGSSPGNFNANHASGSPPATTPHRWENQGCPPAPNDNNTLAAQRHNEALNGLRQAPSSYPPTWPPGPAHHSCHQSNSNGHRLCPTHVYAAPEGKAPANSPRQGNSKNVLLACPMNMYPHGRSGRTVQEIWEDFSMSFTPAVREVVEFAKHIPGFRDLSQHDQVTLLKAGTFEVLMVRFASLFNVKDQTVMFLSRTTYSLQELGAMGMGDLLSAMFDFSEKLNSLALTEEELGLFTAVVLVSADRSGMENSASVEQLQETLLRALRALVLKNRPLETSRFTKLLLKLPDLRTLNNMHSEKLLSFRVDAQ
# NR2E3 ag-2 = NR2E3 (human) agonism | AID 2300 | Q9Y5X4 | inhibition of corepressor binding, % at 4.78 µM | GST-NR2E3/biotin-RetCOR TR-FRET, 1536-well | actives 0.12% (n = 320,000);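 active = percent inhibition above the cutoff of mean plus 3 SD of all tested compounds, set per screening campaign, cut at about 20% in these data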
#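 Assay system: NR2E3–RetCOR corepressor complex. Quantity: 1.35 nM GST-NR2E3. Buffer or medium: pH 7.5 Tris-based buffer. Reagent: biotinylated RetCOR corepressor at 7 nM final. Schedule: 5 h at 4 °C. Detection: TR-FRET, emission read at 617 and 671 nm. Replicates: one well per compound, singlicate testing.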
# PG9 binder conf = PG9 antibody binding, confirmed. shares compounds with PG9 Ab binder. TR-FRET PG9 antibody binding, biochemical. inhibition, % at 6.7 µM. actives 90% (n = 1,500). AID 651571; in the data active = inhibition above about 9%
# PGV04 Ab binding = binds control antibody PGV04 in PG9 binder counter-screen. shares compounds with PG9 Ab binder. inhibition, % at 6.7 µM. actives 95% (n = 1,500). TR-FRET PGV04 antibody-gp120 binding, biochemical. AID 651604; in the data active = inhibition above about 9.5%
# PG9 binder DR = PG9 antibody binding, dose response. shares compounds with PG9 Ab binder. TR-FRET PG9 antibody-gp120 binding inhibition. 95 tested, under 10 active. AID 651848. IC50, µM; in the data active = IC50 below about 10 µM
# PGV04 binding DR = counter-screen for PG9 binders: binding to control antibody PGV04; shares compounds with PG9 Ab binder; TR-FRET binding to control antibody PGV04; IC50, µM; actives 20% (n = 95); AID 651937
# PG126 binding DR = counter-screen for PG9 binders: binding to control antibody PG126; actives 20% (n = 95); shares compounds with PG9 Ab binder; IC50, µM; TR-FRET binding to antibody PG126, counterscreen
# Rev-erbA confirm = confirmation of modulators of human Rev-erb alpha DNA binding; shares compounds with Rev-erbA mod; Rev-erb alpha FITC-DNA binding, fluorescence polarization, 90 min; activation, % at 25 µM; actives 61% (n = 3,000);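 active = activation at or above a set limit, or at least 3 SD above the negative control mean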
# RORg DNA counter = RORgamma DNA-binding activity, dose-response counter-screen. actives 8% (n = 910). purified RORgamma protein-FITC-DNA binding, fluorescence polarization. AID 1259320. IC50, µM. shares compounds with Rev-erbA mod;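 active = Compounds whose fitted half-maximal concentration for disrupting protein-DNA binding is below 10 micromolar; the record names Rev-erb in its text, so the target is in doubt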
# Hits are given with their value; n = inactive; x = no result given. Compounds with a hit are over-represented: about 1.8% of the library has one in this group of screens. Cut-off read from the data, not from the text of the source, unless noted: active = IC50 below about 9 µM; inactive = the rest.
SMILES,NR2E3 ag-1,GalR3 antagonist,PG9 Ab binder,Rev-erbA mod,NR2E3 ag-2,PG9 binder conf,PGV04 Ab binding,others
CCOC(=O)c1cc2sc(C)cc2n1CC(=O)NCc1ccc(F)cc1,n,n,59.4,26.8,n,49.3,74.7,Rev-erbA confirm=n
O=C(Nc1ccc2oc(-c3cccc(F)c3)nc2c1)c1ccccc1F,n,n,15.7,81.6,n,40.4,58.6,Rev-erbA confirm=42.4;RORg DNA counter=n
COc1cc(C(=O)NC2CCCCN(Cc3cccc(C(F)(F)F)c3)C2=O)cc(OC)c1OC (centres undefined),x,x,x,n,x,x,x,
O=C(NCc1cccnc1)/C(=C/c1ccc(-c2cccc(Cl)c2)o1)S(=O)(=O)c1ccccc1,n,n,n,n,n,x,x,
COc1cc(NC(=O)CCn2c(=S)[nH]c3ccccc3c2=O)cc(OC)c1OC,n,n,81.3,26.7,x,78.9,81.0,Rev-erbA confirm=35.7;RORg DNA counter=n
Cc1ccc(C(=O)OCc2cc3ccccc3[nH]c2=O)cc1,n,n,15,23,n,24,31,Rev-erbA confirm=17
CC(=O)c1ccc2c3c(cccc13)C(=O)N(CCc1ccccc1)C2=O,n,n,n,n,n,x,x,
Cc1cc(C)c(NC(=O)CSc2nc3ncc(Br)cc3[nH]2)c(C)c1,n,n,39.3,124.0,n,40.9,64.8,Rev-erbA confirm=98.9;RORg DNA counter=n
CCn1ncc(Br)c1C(=O)Nc1sc2c(c1C(=O)OC)CCC2,n,n,n,n,n,x,x,
Cc1ccc(C(=O)Nc2ccc3c(c2)OCO3)cc1Cl,n,n,21.4,23.6,n,18.1,22.4,Rev-erbA confirm=n
CCOC(=O)c1cc(C(=O)OCC)c2cc(Br)ccc2n1,n,n,11.4,39.8,n,12.1,17.1,Rev-erbA confirm=37.7;RORg DNA counter=n
NS(=O)(=O)c1ccc(CNC(=O)c2cc(-c3cccnc3)nc3ccc(Cl)cc23)cc1,n,n,n,n,n,x,x,
Fc1ccc(Nc2nc(-c3ccncc3)nc3ccccc23)cc1,n,n,n,n,n,x,x,
O=C(CNCc1ccccc1[N+](=O)[O-])N1CCC2(CC1)OCCO2,x,x,x,n,x,x,x,
O=C(CNC(=O)c1sc2ccccc2c1Cl)NCc1cccc(C(F)(F)F)c1,n,n,15.4,31.1,n,17.3,19.1,Rev-erbA confirm=17.3
COc1ccc(C2Nc3ccccc3C(=O)N2Cc2ccccc2)cc1COc1ccc(NC(C)=O)cc1 (centres undefined),x,x,x,n,x,x,x,
CC(C)(C)C(=O)N1CCN(c2ccnc3cc(Cl)ccc23)CC1,n,n,n,n,n,x,x,
N=c1c2c(-c3ccccc3)c(-c3ccccc3)n(CCc3ccccc3)c2ncn1C1CCC(O)CC1 (centres undefined),x,x,x,n,x,x,x,
CCOC(=O)[C@]12CCCCC/C=C\1N(Cc1ccc(OC)cc1)C(=O)[C@H]2CC(=O)NCc1cccc2ccccc12,x,x,x,n,x,x,x,
CC(=O)c1ccc(NC(=O)C(C)n2c3ccccc3c3nc(=O)cc(C)n32)cc1 (centres undefined),n,n,9.5,20.9,n,14.0,15.2,Rev-erbA confirm=n
COc1ccc(C)cc1Nc1nc(-c2ccccc2O)nc2ccccc12,n,n,11.3,83.3,n,n,n,Rev-erbA confirm=58.9;RORg DNA counter=n
O=c1c2ccccc2nc2sc(Nc3ccc(F)cc3)nn12,n,n,12.4,100.2,n,23.5,24.1,Rev-erbA confirm=91.7;RORg DNA counter=n
COc1ccc(-c2nnc(-c3ccc(N(C)C)cc3)o2)cc1,n,n,n,n,n,x,x,
C=CCn1c(SCC(=O)Nc2cc(C)on2)nc2sc3c(c2c1=O)CCCC3,n,n,n,n,n,x,x,
CC(=O)c1cccc(Nc2nc(-c3ccccc3)nc3ccccc23)c1,n,n,36,26,n,12,22,Rev-erbA confirm=n
SMILES,NR2E3 ag-1,GalR3 antagonist,PG9 Ab binder,Rev-erbA mod,NR2E3 ag-2,PG9 binder conf,PGV04 Ab binding,others
CCN(CC)c1ccc(/C=N/NC(=O)c2ccco2)c(O)c1,n,n,n,n,n,x,x,
O=C(C1CCCN1S(=O)(=O)c1ccc([N+](=O)[O-])cc1)N1CCN(c2ccccc2)CC1 (centres undefined),x,x,x,n,x,x,x,
COc1cc(NC(=O)C2CCCN(S(=O)(=O)c3ccc(Br)s3)C2)cc(OC)c1 (centres undefined),x,x,x,n,x,x,x,
Cc1cc(NC(=O)CSc2nc3c(c(-c4cccnc4)c2C#N)CCC3)no1,n,n,20.5,40.7,n,31.8,65.9,Rev-erbA confirm=38.7
Cn1c(SCC(=O)NCc2ccc3c(c2)OCO3)ncc(C(=O)Nc2ccc(F)cc2)c1=O,n,n,21.4,39.7,n,16.1,18.4,Rev-erbA confirm=50.9;RORg DNA counter=n
Cc1ccccc1NC(=O)[C@@H]1CCCN1S(=O)(=O)c1cccc2cccnc12,x,x,x,n,x,x,x,
C[C@H](c1ccccc1)N1C[C@@H](COCc2ccccc2)Oc2cccc(Oc3ccc(C(C)(C)C)cc3)c2S1(=O)=O,x,n,n,n,x,x,x,
CSc1ccc(C=NNC(=O)c2cc(-c3ccc(Cl)cc3)n[nH]2)cc1,x,x,x,n,x,x,x,
Cc1ccc(-n2nc3c(N4CCC(C(=O)NCCc5cccs5)CC4)nnc(C)c3c2C)cc1,n,n,12.2,29.9,n,25.2,35.9,Rev-erbA confirm=36.0;RORg DNA counter=n
CCc1ccc2nc(NC(=O)Cn3cnc4ccccc4c3=O)sc2c1,n,n,n,n,n,x,x,
N#Cc1c(N)nc(SCC(=O)NCCc2ccccc2)c(C#N)c1-c1cccs1,n,n,39.6,51.5,n,38.2,62.1,Rev-erbA confirm=42.7;RORg DNA counter=n
CCOC(=O)C1(Cc2ccccc2)CCN(Cc2ccnc3ccccc23)CC1,x,x,x,n,x,x,x,
COc1cccc(-c2nnc3sc(-c4cccs4)nn23)c1,n,n,39.1,41.2,n,32.9,57.1,Rev-erbA confirm=n
CCC1=Nc2cc(C(=O)NCC3CCCO3)ccc2Sc2ccc(Br)cc21 (centres undefined),n,n,n,n,n,x,x,
COC(=O)[C@]12C[C@H](CC(=O)NCc3ccc(OC)c(OC)c3)C(=O)N(Cc3ccco3)C1=C[C@H](C(C)(C)C)O[C@@H]2C,x,x,x,n,x,x,x,
COc1ccc2[nH]c3c(c2c1)CCN[C@]31C(=O)N(C)c2ccccc21,x,x,x,n,x,x,x,
COC(=O)C[C@H]1CC[C@@H]2[C@H](COc3ccc(NC(=O)c4ccccc4OC)cc3C(=O)N2C)O1,x,x,x,n,x,x,x,
COC(=O)c1cc(-c2cc3ccccc3o2)c(=O)n2c1CCC2,x,x,x,n,x,x,x,
CCc1nc2ccccc2c(C(=O)OCc2nc3ccccc3c(=O)[nH]2)c1C,n,n,24.6,32.4,x,14.0,16.8,Rev-erbA confirm=28.1;RORg DNA counter=n

# Screening results deposited in PubChem by several laboratories.
